Experimental data published in ChEMBL document CHEMBL3124934, “Identification of a methoxynaphthalene scaffold as a core replacement in quinolizidinone amide M(1) positive allosteric modulators” (Bioorg Med Chem Lett, 2014).

Key:
[1] = Apparent permeability of the compound; format: physicochemical; details: not told
[2] = target: Multidrug resistance protein 1a (Rattus norvegicus, UniProt Q6PSM0); assay: Activity at rat MDR1a assessed as ratio of permeability from basolateral to apical side over permeability from apical to basolateral side by cell based assay
[3] = target: ATP-dependent translocase ABCB1 (Homo sapiens, UniProt P08183); assay: Activity at human MDR1 assessed as ratio of permeability from basolateral to apical side over permeability from apical to basolateral side by cell based assay
[4] = target: T1, Muscarinic acetylcholine receptor M1 (Homo sapiens) (UniProt P11229); assay: Positive allosteric modulation of human muscarinic M1 receptor expressed CHO cells assessed as intrinsic potency of acetylcholine-induced calcium mobilization by FLIPR assay; format: functional, cell-based
T1 sequence (whole entry): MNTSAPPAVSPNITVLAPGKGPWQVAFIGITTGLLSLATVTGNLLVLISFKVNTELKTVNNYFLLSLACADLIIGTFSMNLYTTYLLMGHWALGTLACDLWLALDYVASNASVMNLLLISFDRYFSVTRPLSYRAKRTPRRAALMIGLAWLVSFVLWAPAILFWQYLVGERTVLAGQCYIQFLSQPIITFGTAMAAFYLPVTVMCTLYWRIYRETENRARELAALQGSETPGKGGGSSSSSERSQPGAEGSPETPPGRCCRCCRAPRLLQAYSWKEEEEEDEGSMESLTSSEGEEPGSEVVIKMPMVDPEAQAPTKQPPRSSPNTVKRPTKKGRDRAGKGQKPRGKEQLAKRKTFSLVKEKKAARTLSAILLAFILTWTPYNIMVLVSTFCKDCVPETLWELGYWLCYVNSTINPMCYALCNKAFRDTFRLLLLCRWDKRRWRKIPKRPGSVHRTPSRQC
Method in brief: (§1)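 Human M1 receptor expressed in CHO cells, with calcium mobilization read by FLIPR. Inflection point (IP, nM) and % max response are taken as the numerical average of at least two experiments. Interassay variability was ±30% for IP unless noted otherwise.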

[5] = Plasma protein binding in rat plasma; format: ADME, cell-free; details: read-out: PPB (converted)
[6] = Ratio of drug level in cerebrospinal fluid in Sprague-Dawley rat at 10 mg/kg, po to unbound fraction in rat plasma; format: ADME, organism-based, CSF/Plasma; design: dose 10 mg/kg, route oral; details: in vivo
[7] = Ratio of drug level in brain to plasma in Sprague-Dawley rat at 10 mg/kg, po; format: ADME, organism-based; design: dose 10 mg/kg, route oral; details: read-out: BPR
Cerebrospinal fluid = assay: Drug level in Sprague-Dawley rat cerebrospinal fluid at 10 mg/kg, po; format: ADME, organism-based; design: dose 10 mg/kg, route oral; details: in vivo, read-out: Drug uptake; also: time not given here
Brain = assay: Drug level in Sprague-Dawley rat brain at 10 mg/kg, po; format: ADME, organism-based; design: dose 10 mg/kg, route oral; details: in vivo, read-out: Drug uptake; also: time not given here
Plasma = assay: Plasma concentration in Sprague-Dawley rat at 10 mg/kg, po; format: ADME, organism-based; design: dose 10 mg/kg, route oral; details: in vivo; also: time not given here
[8] = target: T1, Muscarinic acetylcholine receptor M1 (Homo sapiens); assay: Positive allosteric modulation of human muscarinic M1 receptor expressed CHO cells assessed as intrinsic potency of acetylcholine-induced calcium mobilization by FLIPR assay relative to control; format: functional, cell-based; method in brief: as §1
[9] = target: T1, Muscarinic acetylcholine receptor M1 (Homo sapiens); assay: Positive allosteric modulation of human muscarinic M1 receptor expressed CHO cells assessed as intrinsic potency of acetylcholine-induced calcium mobilization by FLIPR assay relative to acetylcholine; format: functional, cell-based; method in brief: as §1

Chain of ATP-dependent translocase ABCB1 (P08183 whole entry): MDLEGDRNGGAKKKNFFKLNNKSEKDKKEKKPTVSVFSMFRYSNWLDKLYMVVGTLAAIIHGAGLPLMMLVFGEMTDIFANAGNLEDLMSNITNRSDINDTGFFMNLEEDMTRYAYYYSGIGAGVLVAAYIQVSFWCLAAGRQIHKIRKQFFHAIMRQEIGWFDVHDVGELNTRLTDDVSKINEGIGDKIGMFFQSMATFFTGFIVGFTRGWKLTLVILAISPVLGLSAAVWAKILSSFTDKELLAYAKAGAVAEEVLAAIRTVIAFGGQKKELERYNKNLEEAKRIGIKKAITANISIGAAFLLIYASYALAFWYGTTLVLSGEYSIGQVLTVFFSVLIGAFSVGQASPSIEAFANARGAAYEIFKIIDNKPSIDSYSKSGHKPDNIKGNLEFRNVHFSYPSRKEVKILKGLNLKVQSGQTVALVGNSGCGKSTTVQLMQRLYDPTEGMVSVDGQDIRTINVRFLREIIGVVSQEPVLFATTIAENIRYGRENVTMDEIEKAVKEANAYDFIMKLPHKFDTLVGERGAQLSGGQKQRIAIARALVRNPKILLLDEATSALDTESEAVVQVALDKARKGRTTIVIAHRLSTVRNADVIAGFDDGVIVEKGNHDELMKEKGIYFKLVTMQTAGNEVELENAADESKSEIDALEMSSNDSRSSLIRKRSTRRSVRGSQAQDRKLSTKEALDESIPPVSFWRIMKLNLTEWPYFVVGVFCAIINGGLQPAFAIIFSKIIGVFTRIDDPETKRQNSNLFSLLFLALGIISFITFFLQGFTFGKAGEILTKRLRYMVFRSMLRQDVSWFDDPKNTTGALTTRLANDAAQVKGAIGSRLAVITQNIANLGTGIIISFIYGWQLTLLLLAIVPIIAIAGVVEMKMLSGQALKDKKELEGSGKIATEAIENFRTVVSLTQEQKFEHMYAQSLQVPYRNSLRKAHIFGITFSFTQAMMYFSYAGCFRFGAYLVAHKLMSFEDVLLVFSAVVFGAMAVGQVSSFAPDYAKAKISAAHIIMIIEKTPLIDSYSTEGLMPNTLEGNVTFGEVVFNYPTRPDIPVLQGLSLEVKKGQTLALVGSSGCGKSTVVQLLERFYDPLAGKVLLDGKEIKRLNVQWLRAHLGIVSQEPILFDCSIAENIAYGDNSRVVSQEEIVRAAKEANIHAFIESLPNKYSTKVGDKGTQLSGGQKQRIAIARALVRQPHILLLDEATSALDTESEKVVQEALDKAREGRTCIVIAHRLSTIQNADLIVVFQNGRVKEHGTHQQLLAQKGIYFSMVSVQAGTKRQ
Chain of Multidrug resistance protein 1a (Q6PSM0 whole entry): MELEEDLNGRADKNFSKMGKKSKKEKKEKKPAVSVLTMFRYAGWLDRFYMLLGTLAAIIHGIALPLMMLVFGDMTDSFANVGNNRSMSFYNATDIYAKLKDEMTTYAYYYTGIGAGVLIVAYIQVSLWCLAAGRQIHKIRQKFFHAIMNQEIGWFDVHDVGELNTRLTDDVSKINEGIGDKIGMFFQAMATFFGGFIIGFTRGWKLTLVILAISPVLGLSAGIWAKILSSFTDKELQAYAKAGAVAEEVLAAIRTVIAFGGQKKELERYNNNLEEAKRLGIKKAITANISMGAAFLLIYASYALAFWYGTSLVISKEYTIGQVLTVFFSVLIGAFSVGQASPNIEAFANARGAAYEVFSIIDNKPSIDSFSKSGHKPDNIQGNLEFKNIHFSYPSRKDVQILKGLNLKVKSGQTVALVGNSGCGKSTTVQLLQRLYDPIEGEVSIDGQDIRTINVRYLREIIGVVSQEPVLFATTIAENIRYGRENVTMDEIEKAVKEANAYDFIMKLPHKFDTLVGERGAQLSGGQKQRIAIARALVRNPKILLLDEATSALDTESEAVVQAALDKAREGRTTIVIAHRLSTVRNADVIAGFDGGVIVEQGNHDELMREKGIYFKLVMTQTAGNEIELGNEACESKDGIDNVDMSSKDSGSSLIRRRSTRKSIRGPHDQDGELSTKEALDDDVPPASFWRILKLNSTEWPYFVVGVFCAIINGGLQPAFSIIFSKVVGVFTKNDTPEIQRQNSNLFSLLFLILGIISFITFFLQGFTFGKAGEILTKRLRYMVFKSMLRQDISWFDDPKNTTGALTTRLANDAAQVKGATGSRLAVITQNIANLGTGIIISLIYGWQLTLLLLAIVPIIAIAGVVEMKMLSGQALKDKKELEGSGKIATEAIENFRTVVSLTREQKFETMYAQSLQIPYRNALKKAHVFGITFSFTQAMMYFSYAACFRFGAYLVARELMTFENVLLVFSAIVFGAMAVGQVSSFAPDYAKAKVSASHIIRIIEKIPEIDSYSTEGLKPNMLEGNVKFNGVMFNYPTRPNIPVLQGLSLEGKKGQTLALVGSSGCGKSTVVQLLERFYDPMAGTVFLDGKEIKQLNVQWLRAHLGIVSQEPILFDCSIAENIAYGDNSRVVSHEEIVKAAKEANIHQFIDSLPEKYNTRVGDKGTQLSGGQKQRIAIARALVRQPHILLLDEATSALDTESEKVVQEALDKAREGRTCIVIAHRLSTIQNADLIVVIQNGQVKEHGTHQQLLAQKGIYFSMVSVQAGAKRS

SMILES	Papp [1]	Ratio [2]	Ratio [3]	Activity [4]	fraction unbound [5]	Ratio [6]	Kp [7]	concentration (Cerebrospinal fluid)	concentration (Brain)	concentration (Plasma)	%max [8]	fold change (FC) [9]
N#CC1(c2ccccn2)CCN(Cc2cc(C(=O)N[C@H]3CCCC[C@@H]3O)c(=O)n3ccccc23)CC1	29 ×10⁻⁶ cm/s	21.1	11.1									
COc1ccc(Cc2cc(C(=O)O)c(OC)c3ccccc23)cc1				3330 nM								
COc1c(C(=O)N[C@H]2CCCC[C@@H]2O)cc(Cc2ccc(Cl)nc2)c2ccccc12	32 ×10⁻⁶ cm/s	1.9	1.3	260 nM	0.1	< 0.1	0.22	5 nM	420 nM	2060 nM	74%	
COc1c(C(=O)N[C@H]2CCCC[C@@H]2O)cc(CN2CCC(C#N)(c3ccccn3)CC2)c2ccccc12	31 ×10⁻⁶ cm/s	2.3	1.7	303 nM							62%	
CCc1c(C(=O)N[C@H]2CCCC[C@@H]2O)cc(Cc2ccc(Cl)nc2)c2ccccc12				7400 nM							47%	
COc1c(C(=O)N[C@H]2CCCC[C@@H]2O)cc(Cc2ccc(-n3cccn3)nc2)c2ccccc12	31 ×10⁻⁶ cm/s	3.2	1.7	87 nM	0.014	0.34	0.17	8.7 nM	370 nM	2100 nM	83%	
CC(=O)Oc1c(C(=O)N[C@H]2CCCC[C@@H]2O)cc(Cc2ccc(Cl)nc2)c2ccccc12				> 10000 nM							18%	
COc1c(C(=O)O)cc(CN2CCC(C#N)(c3ccccn3)CC2)c2ccccc12				5400 nM								
COc1c(C(=O)N[C@H]2CCCC[C@@H]2O)cc(Cc2ccc(SC)nc2)c2ccccc12				170 nM							76%	
C=Cc1ccc(Cc2cc(C(=O)N[C@H]3CCCC[C@@H]3O)c(OC)c3ccccc23)cn1				74 nM							88%	
COc1c(C(=O)N[C@H]2CCCC[C@@H]2O)cc(Cc2ccc(-c3cccnc3)nc2)c2ccccc12	28 ×10⁻⁶ cm/s	1.5	0.9	24 nM	0.006	0.38	0.2	11 nM	860 nM	4900 nM	73%	10
COc1c(C(=O)N[C@H]2CCCC[C@@H]2O)cc(Cc2ccc(C)nc2)c2ccccc12	35 ×10⁻⁶ cm/s	2.1	1.6	121 nM	0.016	0.9	0.21	91 nM	1200 nM	6020 nM	93%	100
O=C(N[C@H]1CCCC[C@@H]1O)c1cc(Cc2ccc(Cl)nc2)c2ccccc2c1O				9100 nM							35%	
CCOc1c(C(=O)N[C@H]2CCCC[C@@H]2O)cc(Cc2ccc(Cl)nc2)c2ccccc12				980 nM							37%	
COc1ccc(Cc2cc(C(=O)N[C@H]3CCCC[C@@H]3O)c(OC)c3ccccc23)cn1				140 nM							85%	
CCc1ccc(Cc2cc(C(=O)N[C@H]3CCCC[C@@H]3O)c(OC)c3ccccc23)cn1				190 nM							73%	
COc1c(C(=O)N[C@H]2CCCC[C@@H]2O)cc(CN2CCN(c3cc4ccccc4cn3)CC2)c2ccccc12				4000 nM							57%	
C=CCOc1c(C(=O)N[C@H]2CCCC[C@@H]2O)cc(Cc2ccc(Cl)nc2)c2ccccc12				1100 nM							68%	
COc1c(C(=O)N[C@H]2CCCC[C@@H]2O)cc(Cc2ccc(-c3cnn(C)c3)nc2)c2ccccc12	27 ×10⁻⁶ cm/s	1.4	1.1	17 nM	0.001		0.06		1600 nM	29000 nM	77%	
COc1c(C(=O)N[C@H]2CCCC[C@@H]2O)cc(CN2CCN(c3cnn(C)c3)CC2)c2ccccc12				3900 nM							83%	
